ASAP1 inh: inhibitors of human ASAP1 ArfGAP activity, primary screen, biochemical, fluorescence polarization | Arf-GAP with SH3 domain, ANK repeat and PH domain-containing protein 1 (Homo sapiens), … | ASAP1-stimulated ARF1 GTP hydrolysis, GDP FP detection | inhibition, % at 16.5 µM | 360,000 tested, 0.19% active | AID 624377, 2012; in the data active = inhibition above about 25%;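 also: 0% = vehicle with enzyme and substrate and 100% = no enzyme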
ARFGAP1 inhibitor: inhibitors of rat ARFGAP1 GAP activity, primary screen, biochemical, fluorescence polarization, GDP tracer. ADP-ribosylation factor GTPase-activating protein 1 (Rattus norvegicus), Q62848. Arfgap1-stimulated ARF1 GTP hydrolysis, GDP FP detection. inhibition, % at 16.5 µM. 360,000 tested, 0.26% active. AID 651572, 2012;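 active = inhibition above a per-plate limit, mean inhibition of low control wells plus 3 SD, cut at about 25% in these data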;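 also: 0% = DMSO wells with enzyme and 100% = wells lacking Arfgap1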
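material = rat Arfgap1 catalytic domain, aa 1-136 | also added = human ARF1(Δ1-17)-GTP substrate | compound dosing = one concentration, 16.5 µM, DMSO 1.26% | times = GTP hydrolysis reaction 2 h at 25 °C | measured by = FP, GDP Alexa 633 tracer displaced from anti-GDP antibody, 620/688 nm | evaluation = percent inhibition of Arfgap1-stimulated GTP hydrolysis | replication = single well per compound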
SUMO Mot1 rescue: yeast Mot1-301 growth rescue at high temperature, primary screen, SUMOylation pathway inhibitor project, S. cerevisiae, ATP luminescence, 38.5C | S. cerevisiae Mot1-301 growth rescue; percent above DMSO median, 100 means doubled | growth rescue, % at 18.8 µM | AID 2716, 2010 | 320,000 tested, 1% active;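 active = every valid replicate shows activation above 250% relative to neutral control wells; inactive = the rest, any valid replicate at or below 250%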;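 also: OY570 slx delta 5 strain wells were the positive control but not used for scaling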
APOBEC3G inh: APOBEC3G DNA deaminase inhibitors, primary screen, biochemical, fluorescence, single-stranded DNA substrate, uHTS; recombinant A3G, ssDNA deamination FAM/TAMRA fluorescence; inhibition, % at 20 µM; 330,000 tested, 0.28% active; AID 493012, 2011;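 active = inhibition of at least 40% at 20 µM, with no more than 30% in the related APOBEC3A deaminase screen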;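 also: plate controls were DMSO wells with A3G for no effect and wells lacking A3G enzyme for full effect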
Target sequence (Q9HC16 whole entry, looked up): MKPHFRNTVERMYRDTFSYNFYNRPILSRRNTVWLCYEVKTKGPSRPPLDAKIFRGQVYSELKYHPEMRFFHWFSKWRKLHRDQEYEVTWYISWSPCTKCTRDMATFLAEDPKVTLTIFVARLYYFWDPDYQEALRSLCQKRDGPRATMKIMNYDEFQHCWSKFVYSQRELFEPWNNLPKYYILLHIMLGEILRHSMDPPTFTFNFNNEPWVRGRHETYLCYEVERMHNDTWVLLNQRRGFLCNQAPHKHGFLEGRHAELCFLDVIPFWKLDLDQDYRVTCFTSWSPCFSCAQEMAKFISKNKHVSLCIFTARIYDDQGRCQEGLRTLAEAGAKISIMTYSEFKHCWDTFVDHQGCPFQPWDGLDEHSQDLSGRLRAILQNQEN
APOBEC3A inh: APOBEC3A ssDNA deaminase inhibitors, primary screen, selectivity assay for APOBEC3G inhibitor project, biochemical, FAM/TAMRA oligo cleavage fluorescence | recombinant A3A, FAM/TAMRA ssDNA deamination fluorescence | DNA dC->dU-editing enzyme APOBEC-3A (Homo sapiens), P31941 | AID 493011, 2011 | inhibition, % at 20 µM | 330,000 tested, 0.41% active;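 active = at least 40% inhibition at 20 µM here, with at most 30% in a related deaminase screen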;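 also: plate controls were A3A with DMSO for no effect and wells lacking A3A enzyme for full effect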
Target sequence (P31941 whole entry, looked up): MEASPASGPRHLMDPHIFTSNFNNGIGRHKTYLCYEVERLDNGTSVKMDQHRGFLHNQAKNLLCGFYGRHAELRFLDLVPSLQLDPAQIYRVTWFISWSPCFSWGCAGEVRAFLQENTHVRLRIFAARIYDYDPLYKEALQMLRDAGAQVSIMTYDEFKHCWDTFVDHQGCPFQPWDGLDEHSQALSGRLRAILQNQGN
C2C12 statin: suppressors of statin myotoxicity in C2C12 myotubes, primary screen, cell-based, single point, plate reader | C2C12 myotubes + simvastatin, ATP luminescence, 48 h; scaled: DMSO 0, geranylgeraniol control 100 | rescue of ATP level, % at 7.49 µM | 330,000 tested, 0.78% active | AID 602340, 2012;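 active = mean ATP rescue above about 67%, or every replicate alone reaching that limit, limit read from the data, passing the limit was not always enough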;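 also: myotubes were challenged with 10 µM simvastatin during compound exposure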
Yeast Mot1 SUMO: growth restoration of Mot1-301 yeast on galactose, dose response, SUMO pathway inhibitor project, whole organism, S. cerevisiae, ATP luminescence, cherry-picked samples; shares compounds with SUMO Mot1 rescue; S. cerevisiae Mot1-301 galactose growth, 24 h; -100 = growth of slx-deleted rescue strain; growth activity, percent, % at 42 µM; 2,300 tested, under 10 active; AID 493004, 2010;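 active = Signal drops as the depositor expects, and the fitted half-maximal dose is no more than ten times the top valid tested dose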;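 also: more negative values mean stronger growth rescue toward the control strain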
Active calls of the source: *. Sampled rows, rich in hits. Any-hit rate of the full collection: about 2.1%.

For Cc1ccc(C)c(OCCCC(=O)N2CCOCC2)c1 the results were ASAP1 inh 10, ARFGAP1 inhibitor -8, SUMO Mot1 rescue 689*, APOBEC3G inh -3, APOBEC3A inh 9, C2C12 statin -1 and Yeast Mot1 SUMO 1.
For CN(C)/C=C1\NC(=S)N(c2ccccc2)C1=O the results were ASAP1 inh 12, ARFGAP1 inhibitor 9, SUMO Mot1 rescue 510, APOBEC3G inh -8 and APOBEC3A inh -5.
`CN(C)C(/C=C/Nc1cccc(Br)c1)=C(C#N)C#N` gave ASAP1 inh 2, ARFGAP1 inhibitor -14, SUMO Mot1 rescue 433*, APOBEC3G inh 1, APOBEC3A inh 2 and Yeast Mot1 SUMO 1.
For Cc1ccc(OCCCCN2CCC(C)CC2)cc1 the results were SUMO Mot1 rescue 70, APOBEC3G inh 2, APOBEC3A inh -1 and C2C12 statin -5.
O=C(NCc1ccccc1)[C@@H]1[C@@H](CO)[C@@H]2Cn3c(cccc3=O)[C@H]1N2C(=O)CC1CC1 was read as C2C12 statin -14.
For CC(=Nc1ccccc1)C1=C(O)CC(C)(C)CC1=O the results were ASAP1 inh -8, ARFGAP1 inhibitor 6, SUMO Mot1 rescue 432*, APOBEC3G inh 0, APOBEC3A inh 1, C2C12 statin -1 and Yeast Mot1 SUMO 1.
For C[C@@H]1CN([C@@H](C)CO)C(=O)CCCn2nncc2CO[C@H]1CN(C)S(=O)(=O)c1cn(C)cn1 the results were ASAP1 inh -5, ARFGAP1 inhibitor 1 and C2C12 statin 3.
`COc1cc2nc(CSc3ncn[nH]3)[nH]c(=O)c2cc1OC` gave ASAP1 inh 2, ARFGAP1 inhibitor 12, SUMO Mot1 rescue 556*, APOBEC3G inh -5, APOBEC3A inh 1 and Yeast Mot1 SUMO 0.
For O=C(O)CC1(CC(=O)Nc2ccc(F)cc2F)CCCCC1 the results were ASAP1 inh -3, ARFGAP1 inhibitor 2, SUMO Mot1 rescue 4, APOBEC3G inh -4 and APOBEC3A inh 2.
For O=C1C2CC=C(Cl)CC2C(=O)N1c1ncn[nH]1 (centres undefined) the results were ASAP1 inh -4, ARFGAP1 inhibitor 16, SUMO Mot1 rescue 570*, APOBEC3G inh -1, APOBEC3A inh 10 and Yeast Mot1 SUMO 0.
For CCS(=O)(=O)Nc1ccc2c(c1)C(=O)N(C)C[C@H](OC)[C@@H](C)CN(C(=O)NC(C)C)[C@@H](C)CO2 the results were C2C12 statin -28.
Screening Cc1nn(C)c(C)c1/C=N/NC(=O)C(C)(C)Oc1ccc(Cl)cc1 returned SUMO Mot1 rescue 591*, APOBEC3G inh -5, APOBEC3A inh 2, C2C12 statin 55 and Yeast Mot1 SUMO 1.
Screening COc1ccc(-c2ccc([C@@H]3[C@@H](C#N)N[C@@H]3CO)cc2)cc1 returned C2C12 statin 17.
`NS(=O)(=O)c1cccc(NC(=O)c2cccnc2Oc2ccccc2)c1` gave ASAP1 inh -2, ARFGAP1 inhibitor 6, SUMO Mot1 rescue 936*, APOBEC3G inh 0, APOBEC3A inh 3 and Yeast Mot1 SUMO 0.
Screening CCOC(=O)c1sc2ncn(C(C)C(=O)OCC)c(=O)c2c1C (centres undefined) returned ASAP1 inh -1, ARFGAP1 inhibitor -10, SUMO Mot1 rescue 15, APOBEC3G inh -6, APOBEC3A inh -4 and C2C12 statin -12.
Screening O=C(C[n+]1cccc(C(=O)Nc2ccccc2)c1)c1ccccc1 returned ASAP1 inh -2 and ARFGAP1 inhibitor -6.
Screening N#Cc1cc([N+](=O)[O-])cnc1NCC(O)CO (centres undefined) returned ASAP1 inh 11, ARFGAP1 inhibitor 5, SUMO Mot1 rescue 494*, APOBEC3G inh -5, APOBEC3A inh -1, C2C12 statin 19 and Yeast Mot1 SUMO 0.
Screening Cc1ccc(NC(=O)CN2CCc3cc4c(cc3C2C)OCCCO4)cc1 (centres undefined) returned ASAP1 inh -15, ARFGAP1 inhibitor 0, SUMO Mot1 rescue 5, APOBEC3G inh -7, APOBEC3A inh -5 and C2C12 statin 8.
`O=C(/C=C/N1CCOCC1)c1coc2ccccc12` gave ASAP1 inh 14, ARFGAP1 inhibitor 1, SUMO Mot1 rescue 425*, APOBEC3G inh -1, APOBEC3A inh -1, C2C12 statin -1 and Yeast Mot1 SUMO -1.
Screening CC(C)[C@H](N)c1nnc(SCC(=O)c2ccc(Cl)cc2)o1 returned ASAP1 inh 16, ARFGAP1 inhibitor 6, SUMO Mot1 rescue -1, APOBEC3G inh -5, APOBEC3A inh -1 and C2C12 statin 1.
Screening COc1ccccc1NC(NC(=O)c1ccco1)C(=O)c1ccccc1 (centres undefined) returned ASAP1 inh -1, ARFGAP1 inhibitor -10, SUMO Mot1 rescue 839*, APOBEC3G inh -2, APOBEC3A inh -4, C2C12 statin 4 and Yeast Mot1 SUMO 0.
`N#C/C(=C/c1ccc(N2CCOCC2)o1)c1nc2ccccc2[nH]1` gave ASAP1 inh -9, ARFGAP1 inhibitor 4, SUMO Mot1 rescue 11, APOBEC3G inh -57, APOBEC3A inh -27 and C2C12 statin -48.
Screening CCOC(=O)N1CCN(C(=O)c2ccc(OC)c(OC)c2)CC1 returned ASAP1 inh -18, ARFGAP1 inhibitor 0, SUMO Mot1 rescue active, APOBEC3G inh -6, APOBEC3A inh -4 and Yeast Mot1 SUMO 1.
COc1ccc(C(=O)Nc2ccccc2C(=O)NCCN2CCOCC2)cc1OC was read as ASAP1 inh -3, ARFGAP1 inhibitor 10, SUMO Mot1 rescue 424*, APOBEC3G inh -8, APOBEC3A inh 0, C2C12 statin -1 and Yeast Mot1 SUMO 0.
`C[C@H](CO)N1C[C@H](C)[C@H](CN(C)Cc2ccc(Cl)c(Cl)c2)Oc2ccc(NS(=O)(=O)c3ccc(F)cc3)cc2CC1=O` gave C2C12 statin 6.
`CC1(C)CC(=O)C(C(=O)c2ccccc2)C(=O)C1Cl` (centres undefined) gave ASAP1 inh 8, ARFGAP1 inhibitor -3, SUMO Mot1 rescue 536*, APOBEC3G inh -7, APOBEC3A inh -2, C2C12 statin 7 and Yeast Mot1 SUMO -1.

Screening results as filed in PubChem.
